Calls of active or inactive are those of the source.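 The calls were made as follows, unless noted: active = viability at or below 30% in both replicate assays; inconclusive = viability at or below 30% in just one of the two assays; inactive = the rest.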

Experiment [1] can be described thus: Her2 expression decrease, cell viability multiplex – SKBR3 breast tumor cells, AlphaScreen, ATP viability, primary screen (AID 461;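 active = Her2 level under about 52% in both replicate screens, with viability over 70% of control, limit read from the data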;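 as to Her2 level: lower value means less Her2 protein in the cells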;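 as to viability: percent of carrier control wells set as 100% viability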). The note with it: SKBR3 Her2 protein level, 18-24 h, measured here: SKBR3 viability, ATP luminescence, at 10 µM.
Experiment [2] has as its target Receptor tyrosine-protein kinase erbB-2 (Homo sapiens) (UniProt P04626). The description is as above. As to conditions: 18-24 h, at 10 µM, stronger effect = lower value.
Experiment [3] can be described thus: reduced viability of SK-BR-3 breast cancer cells – cell-based, 24 h, human, pilot screen (AID 572;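 active = viability at or below 10% of carrier control in both of two separate runs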;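 also: compound exposure lasted between 18 and 24 h rather than exactly 24 h; 100% = carrier-treated control wells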). As to conditions: SK-BR-3 viability, CellTiter-Glo luminescence, at 10 µM, stronger effect = lower value.
Experiment [4] can be described thus: HUVEC growth inhibition – cell-based, human, primary screen (AID 575).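 Also: 100% = median of untreated cell wells with 0.1% DMSO on each plate.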 The note with it: HUVEC proliferation, CellTiter-Glo luminescence, 72 h; at 10 µM; stronger effect = lower value. In outline: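 Material: primary human umbilical vein endothelial cells / Schedule: 72 h exposure, 37 °C, 5% CO2, 30 min RT equilibration / Signal: ATP-based CellTiter-Glo luminescent read / Read-out basis: percent of median DMSO-control luminescence / Control set: 32 DMSO-only cell-control wells (high), 32 MePR drug-control wells (low) per plate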

Experiment [5] in a line: H69AR cell proliferation blockers – human, duplicate replicates, primary screen (AID 580;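 active = viability at or under a set limit in both replicates, limit being median viability minus 3 SD, cut at about 48% in these data, passing the limit was not always enough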;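 also: 100% = mean luminescence of untreated wells and 0% = no signal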). As to conditions: H69AR lung tumor cells viability, ATP luminescence, 72 h; at 10 µM; stronger effect = lower value.
Experiment [6] can be described thus: MRP1 drug-resistance reversers in H69AR cells – cell-based, doxorubicin co-treatment, pilot screen (AID 601;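 active = viability loss from added drug above about 55%, and viability with drug at most 40%, in both replicates, limit read from the data, passing the limit was not always enough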). The note with it: CellTiter-Glo, 72 h, at 10 µM; for differential viability (reversal): stronger effect = higher value.
The nature of experiment [7]: yeast transport mutant growth inhibition pilot in 384-well plates, post-Golgi transport modulator project (AID 636; in the data active = inhibition above about 31%). The note with it: absorbance 615 nm, about 18 h, stronger effect = higher value.
A short description of experiment [8]: growth suppression of yeast trafficking mutant, preliminary HTS, modulators of trafficking downstream of Golgi apparatus project, 1536-format plate, OD 615 nm (AID 637; in the data active = inhibition above about 30%). As to conditions: yeast transport mutant growth, absorbance 615 nm, 18 h; stronger effect = higher value.
[9] abbreviates: H69AR cells + 2 uM doxorubicin, measured here: viability with 2 uM doxorubicin, stronger effect = lower value.
[10] abbreviates: H69AR cells, compound alone cytotoxicity.

Receptor tyrosine-protein kinase erbB-2 (Homo sapiens), sequence (P04626 whole entry, looked up): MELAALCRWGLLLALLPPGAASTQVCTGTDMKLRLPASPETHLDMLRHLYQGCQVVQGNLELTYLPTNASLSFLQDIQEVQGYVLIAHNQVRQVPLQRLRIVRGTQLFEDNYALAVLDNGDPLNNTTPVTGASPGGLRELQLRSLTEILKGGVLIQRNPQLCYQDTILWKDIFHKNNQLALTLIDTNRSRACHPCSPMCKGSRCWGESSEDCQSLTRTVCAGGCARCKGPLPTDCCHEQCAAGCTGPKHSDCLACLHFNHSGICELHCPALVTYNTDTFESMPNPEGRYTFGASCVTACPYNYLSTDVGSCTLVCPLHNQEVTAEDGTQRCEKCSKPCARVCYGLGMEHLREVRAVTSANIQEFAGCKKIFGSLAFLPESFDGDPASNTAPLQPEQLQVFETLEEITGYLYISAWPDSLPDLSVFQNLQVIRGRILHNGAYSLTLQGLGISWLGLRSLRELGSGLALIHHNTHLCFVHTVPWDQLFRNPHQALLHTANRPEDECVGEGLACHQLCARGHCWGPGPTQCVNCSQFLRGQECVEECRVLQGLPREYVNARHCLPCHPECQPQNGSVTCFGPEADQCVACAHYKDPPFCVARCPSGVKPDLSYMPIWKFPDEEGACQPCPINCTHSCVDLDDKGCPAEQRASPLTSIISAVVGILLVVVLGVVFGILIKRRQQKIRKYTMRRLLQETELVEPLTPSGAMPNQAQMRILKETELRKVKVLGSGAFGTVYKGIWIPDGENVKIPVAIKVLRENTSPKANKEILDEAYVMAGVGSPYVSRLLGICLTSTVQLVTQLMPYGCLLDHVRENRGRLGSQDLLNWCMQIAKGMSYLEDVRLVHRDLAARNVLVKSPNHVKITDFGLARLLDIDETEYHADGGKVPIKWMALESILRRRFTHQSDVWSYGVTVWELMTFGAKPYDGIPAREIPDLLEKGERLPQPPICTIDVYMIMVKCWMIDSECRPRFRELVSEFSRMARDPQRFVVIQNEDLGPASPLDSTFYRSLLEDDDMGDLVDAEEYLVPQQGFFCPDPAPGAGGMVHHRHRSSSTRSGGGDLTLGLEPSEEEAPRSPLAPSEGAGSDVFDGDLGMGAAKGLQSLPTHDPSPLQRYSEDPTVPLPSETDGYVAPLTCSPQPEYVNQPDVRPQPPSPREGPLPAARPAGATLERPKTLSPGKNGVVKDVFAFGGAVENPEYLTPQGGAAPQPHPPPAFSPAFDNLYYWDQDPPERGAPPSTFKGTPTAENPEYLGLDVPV

For `CN(C(=O)c1ccccc1Cl)c1ccccc1`, the viability was 93.5% in experiment [1]; 93.5% (inactive) in experiment [3]; 92.8% (inactive) in experiment [4]; 106% (inactive) in experiment [5]; 82% in experiment [6] (setting [9]); 106% in experiment [6] (setting [10]). The Her2 level in experiment [2] is 83.5% (inactive). The differential viability (reversal) in experiment [6] (H69AR cells + 2 uM doxorubicin) was 23.6% (inactive). Moreover, the inhibition in experiment [7] is -8.63% (inactive); in experiment [8], 0.95% (inactive).

In the case of `CCOC(=O)c1c(NC(=O)c2cccs2)sc(C)c1C`, the viability is 77% in experiment [1]; 77% (inactive) in experiment [3]; 67.8% (inactive) in experiment [4]; 86.2% (inactive) in experiment [5]; 83.6% in experiment [6] (setting [9]); 86.2% in experiment [6] (setting [10]). For the same compound, in experiment [2], the Her2 level was 83.5% (inactive). In experiment [6] (H69AR cells + 2 uM doxorubicin), the differential viability (reversal) is 2.64% (inactive). The inhibition in experiment [7] was -5.33% (inactive); in experiment [8] it was -0.16% (inactive).

With `COC(=O)c1ccccc1NC(=O)c1ccc(COc2ccccc2)o1`, the viability in experiment [1] was 71.5%; in experiment [3], 71.5% (inactive); in experiment [4], 94.6% (inactive); in experiment [5], 98.3% (inactive); in experiment [6] (setting [9]), 97.6%; in experiment [6] (setting [10]), 98.3%. The Her2 level in experiment [2] was 106% (inactive). The differential viability (reversal) in experiment [6] (H69AR cells + 2 uM doxorubicin) was 0.68% (inactive). Besides, the inhibition in experiment [7] was -6.13% (inactive); in experiment [8], -4.1% (inactive).

Take `COc1cccc(NC(=O)NC2(C(F)(F)F)Oc3ccccc3O2)c1`: the viability in experiment [1] was 91.5%; in experiment [3] it was 91.5% (inactive); in experiment [4], 69.1% (inactive); in experiment [5], 30.7% (active); in experiment [6] (setting [9]), 48.1%; in experiment [6] (setting [10]), 30.7%. In addition, the Her2 level in experiment [2] is 98% (inactive). Besides, the differential viability (reversal) in experiment [6] (H69AR cells + 2 uM doxorubicin) was -17.4% (inactive). Further, the inhibition was -5.07% (inactive) in experiment [7] and -0.16% (inactive) in experiment [8].

Take `O=C(CSc1nnc(Cn2cnc3ccccc32)o1)c1ccccc1`: the viability in experiment [1] was 124%; in experiment [3] it was 124% (inactive); in experiment [4], 61.8% (inactive); in experiment [5], 73.3% (inactive); in experiment [6] (setting [9]), 83.2%; in experiment [6] (setting [10]), 73.3%. Further, in experiment [2], the Her2 level is 86.5% (inactive). In addition, the differential viability (reversal) in experiment [6] (H69AR cells + 2 uM doxorubicin) was -9.91% (inactive). For the same compound, the values for the inhibition in experiment [7] and in experiment [8] were -6.84% (inactive) and 3.49% (inactive), respectively.

For `CCn1c(Cc2ccc(OC)cc2)nnc1SCC(=O)Nc1cccc(C(=O)OC)c1`, the viability in experiment [1] was 89.5%; in experiment [3], 89.5% (inactive); in experiment [4], 85.8% (inactive); in experiment [5] it was 103% (inactive); in experiment [6] (setting [9]), 95.7%; in experiment [6] (setting [10]) it was 103%. Further, the Her2 level in experiment [2] was 86.5% (inactive). Also, the differential viability (reversal) in experiment [6] (H69AR cells + 2 uM doxorubicin) is 7.12% (inactive). The inhibition in experiment [7] was -1.45% (inactive); in experiment [8], -2.86% (inactive).

Regarding `CC1=C(C(=O)OC2CCCCC2)C(c2cccnc2)n2ncnc2N1` (stereo not given), the viability in experiment [1] was 104%; in experiment [3], 104% (inactive); in experiment [4], 105% (inactive); in experiment [5] it was 81.8% (inactive); in experiment [6] (setting [9]) it was 90.4%; in experiment [6] (setting [10]) it was 81.8%. Besides, in experiment [2], the Her2 level is 66.5% (inactive). The differential viability (reversal) in experiment [6] (H69AR cells + 2 uM doxorubicin) was -8.64% (inactive). For the same compound, the inhibition in experiment [7] was -6.58% (inactive); in experiment [8], -5.83% (inactive).

As for `Cn1c(=O)c2c(nc(SCCCC#N)n2Cc2ccccc2F)n(C)c1=O`, the viability was 79.5% in experiment [1]; 79.5% (inactive) in experiment [3]; 95.8% (inactive) in experiment [4]; 71.2% (inactive) in experiment [5]; 75.8% in experiment [6] (setting [9]); 71.2% in experiment [6] (setting [10]). Besides, the Her2 level in experiment [2] is 84.5% (inactive). In experiment [6] (H69AR cells + 2 uM doxorubicin), the differential viability (reversal) was -4.56% (inactive). For the same compound, the inhibition in experiment [7] was -3.47% (inactive); in experiment [8] it was -3.67% (inactive).

Take `COc1ccc(CC(=O)N2CCOCC2)cc1OC`: the viability in experiment [1] is 97.5%; in experiment [3], 97.5% (inactive); in experiment [4] it was 102% (inactive); in experiment [5], 91.9% (inactive); in experiment [6] (setting [9]), 94.2%; in experiment [6] (setting [10]) it was 91.9%. The Her2 level in experiment [2] is 99% (inactive). In addition, in experiment [6] (H69AR cells + 2 uM doxorubicin), the differential viability (reversal) was -2.21% (inactive). Besides, the inhibition in experiment [7] was 0.13% (inactive); in experiment [8], 3.28% (inactive).

`COC(=O)c1cccc(NC(=O)CSc2nnc(COc3ccc(C#N)cc3)n2-c2ccccc2)c1`: the viability in experiment [1] is 92%; in experiment [3], 92% (inactive); in experiment [4], 105% (inactive); in experiment [5], 87.8% (inactive); in experiment [6] (setting [9]) it was 89.4%; in experiment [6] (setting [10]) it was 87.8%. In addition, in experiment [2], the Her2 level is 112% (inactive). Also, the differential viability (reversal) in experiment [6] (H69AR cells + 2 uM doxorubicin) was -1.66% (inactive). Besides, the inhibition in experiment [7] was 3.38% (inactive); in experiment [8], -3.02% (inactive).

As for `Cn1cnc2c(N3CCCCC3)nccc21`, the viability is 116% in experiment [1]; 116% (inactive) in experiment [3]; 87.3% (inactive) in experiment [4]; 90.5% (inactive) in experiment [5]; 95.7% in experiment [6] (setting [9]); 90.5% in experiment [6] (setting [10]). Besides, the Her2 level in experiment [2] was 104% (inactive). The differential viability (reversal) in experiment [6] (H69AR cells + 2 uM doxorubicin) is -5.21% (inactive). The results for the inhibition in experiment [7] and in experiment [8] were -4.16% (inactive) and -1.64% (inactive), respectively.

`Cc1cc(OC(=O)N2CCOCC2)cc(C)c1Cl`: the viability was 93.5% in experiment [1]; 93.5% (inactive) in experiment [3]; 88.7% (inactive) in experiment [4]; 105% (inactive) in experiment [5]; 84.9% in experiment [6] (setting [9]); 105% in experiment [6] (setting [10]). Further, the Her2 level in experiment [2] is 94.5% (inactive). Besides, the differential viability (reversal) in experiment [6] (H69AR cells + 2 uM doxorubicin) is 19.9% (inactive). The inhibition in experiment [7] was -3.55% (inactive); in experiment [8], -6.35% (inactive).

As to `CCc1cccc(NS(=O)(=O)c2c(C)n[nH]c2C)c1`, the viability in experiment [1] was 92%; in experiment [3], 92% (inactive); in experiment [4], 110% (inactive); in experiment [5], 107% (inactive); in experiment [6] (setting [9]), 93.5%; in experiment [6] (setting [10]), 107%. The Her2 level in experiment [2] is 96% (inactive). Moreover, in experiment [6] (H69AR cells + 2 uM doxorubicin), the differential viability (reversal) is 13.2% (inactive). For the same compound, the figures for the inhibition in experiment [7] and in experiment [8] were -6.05% (inactive) and -5.08% (inactive), respectively.

Regarding `Cc1ccccc1S(=O)(=O)Cc1ccc(C(=O)NCc2cccnc2)o1`, the viability in experiment [1] is 93%; in experiment [3], 93% (inactive); in experiment [4] it was 97.8% (inactive); in experiment [5], 94.2% (inactive); in experiment [6] (setting [9]), 87.6%; in experiment [6] (setting [10]) it was 94.2%. In addition, in experiment [2], the Her2 level is 83.5% (inactive). For the same compound, the differential viability (reversal) in experiment [6] (H69AR cells + 2 uM doxorubicin) was 6.61% (inactive). The inhibition in experiment [7] was -1.84% (inactive); in experiment [8], -2.91% (inactive).

Take `Oc1cc(NCc2cccnc2)ccc1-c1nc2ccccc2o1`: the viability in experiment [1] was 86.5%; in experiment [3], 86.5% (inactive); in experiment [4], 97.2% (inactive); in experiment [5], 82.7% (inactive); in experiment [6] (setting [9]), 90.1%; in experiment [6] (setting [10]), 82.7%. In experiment [2], the Her2 level is 94% (inactive). Besides, the differential viability (reversal) in experiment [6] (H69AR cells + 2 uM doxorubicin) was -7.37% (inactive). The inhibition is 1.17% (inactive) in experiment [7] and 10.8% (inactive) in experiment [8].

These data come from PubChem BioAssay.
